# Bioassay records from PubChem.
# HSF1 inh – HSF1 inhibition; activity change, negative = inhibition, % at 7.5 µM (by protocol); 300,000 tested, 0.77% active; NIH3T3-HGL HSE-luciferase, MG132-induced, luminescence 8 h; hits give low values;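 active = more than half of replicate wells show activity change below -50%, luminescence cut by over half; inconclusive = some wells, but at most half, below -50%; inactive = no replicate well below -50%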;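 note: luciferase reports HSF-1 transcriptional activity via heat shock element; 0% = median of DMSO wells and -100% = zero luminescence signal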
# ALR H2O2 inh – inhibitors of human sulfhydryl oxidase ALR. purified ALR, DTT oxidation, H2O2 HRP-luminol luminescence. inhibition, % (test concentration not listed). 290,000 tested, 3.8% active. AID 485317;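 active = mean replicate inhibition above about 79%, with every replicate also reaching it, limit read from the data; inconclusive = only one of the two criteria met; inactive = mean below limit and not every replicate reaching it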
# Target sequence (P55789 whole entry, looked up): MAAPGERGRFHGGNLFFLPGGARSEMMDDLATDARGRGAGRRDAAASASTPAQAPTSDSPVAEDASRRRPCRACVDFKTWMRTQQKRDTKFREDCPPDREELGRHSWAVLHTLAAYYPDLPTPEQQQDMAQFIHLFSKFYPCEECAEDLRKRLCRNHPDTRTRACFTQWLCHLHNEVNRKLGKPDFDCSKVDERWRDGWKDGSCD
# PHOSPHO1 block – blocks human PHOSPHO1 phosphatase activity | inhibition, % at 13.3 µM | 290,000 tested, 1.1% active | Q8TCT1 | recombinant PHOSPHO1, absorbance phosphatase assay; in the data active = inhibition above about 60%
# Target sequence (Q8TCT1 whole entry, looked up): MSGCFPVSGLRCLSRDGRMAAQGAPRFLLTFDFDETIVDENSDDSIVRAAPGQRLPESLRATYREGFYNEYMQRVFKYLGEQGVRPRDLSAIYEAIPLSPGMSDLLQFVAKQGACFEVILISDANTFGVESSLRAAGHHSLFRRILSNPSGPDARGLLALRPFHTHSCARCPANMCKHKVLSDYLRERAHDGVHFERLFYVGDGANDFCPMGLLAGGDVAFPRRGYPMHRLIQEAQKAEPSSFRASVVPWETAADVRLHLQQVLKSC
# core dimer inh – blocks dimerization of HCV core protein. TR-FRET GST/Flag-core106 dimerization, 1536-well. 300,000 tested, 0.33% active. inhibition, % at 5 µM;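 active = inhibition above the mean of all tested compounds plus 3 SD, set per screening campaign, cut at about 45% in these data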
#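 Material: GST/Flag-tagged HCV core106 proteins. Incubation: 4 h, 22.5 °C incubation. Read-out basis: inhibition (%) from 671 over 617 nm ratio. Measured by: TR-FRET, excitation 340 nm, emission 617 and 671 nm.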
# AI-2 QS modul – modulators of Vibrio harveyi AI-2 quorum sensing system; Vibrio harveyi JMH597 AI-2 luminescence/OD600 ratio, 9 h; hits give low values; strain lacks LuxN and CqsS sensors; 0 = neutral-control median; activity change, % at 7.5 µM; 300,000 tested, 0.4% active; in the data active = activity change below about -75%, passing the limit was not always enough; inconclusive = no clear call, values can overlap the other calls;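 note: luminescence divided by OD600 gain over 9 h not by final OD600 alone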
# HSF1 activator – increases HSF-1 driven luciferase reporter signal. NIH3T3-HGL HSF-1 luciferase reporter, MG132, 8 h; 100% = twice DMSO control signal. 300,000 tested, 1.7% active. activation, % at 9 µM;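 active = mean replicate activation of at least 50% with a set share of replicates each reaching 50%; inconclusive = only one of those two conditions met; inactive = mean below 50% and too few replicates reaching it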;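 note: 0% = median of the neutral control wells and 100% = twice that signal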
# Starred values were filed as active, the others as inactive; ? = inconclusive; / = not tested or not shown. This is a sample that favours compounds with a hit; in the whole collection about 6.8% have one here.
SMILES,HSF1 inh,ALR H2O2 inh,PHOSPHO1 block,core dimer inh,AI-2 QS modul,HSF1 activator
O=C(N/N=C/c1cn(-c2ccccc2)nc1-c1cc2ccccc2o1)c1ccccc1Br,40,-4,-4,23,9,76*
N#Cc1nc(-c2ccco2)oc1N1CCN(Cc2ccccc2)CC1,-80*,-1,-5,-1,25,-85
CCn1cc(/C=C(\NC(=O)c2ccccc2OC)C(=O)NCCCN2CCOCC2)c2ccccc21,3,7,24,1,-6,-1
O=C(Nc1nccs1)c1cc(-c2ccncc2)nc2ccccc12,-7,-3,6,56*,16,-16
CC(=O)N(c1ccc2oc(=O)sc2c1)S(=O)(=O)c1ccc(C(=O)O)cc1,-60*,/,2,-3,20,-65
COc1cccc(C=Nc2ccc3c(c2)OCCO3)c1O,?,87*,-20,-3,24,-55
C=CC[N@@+]12CC[C@]34c5ccccc5N5/C=C6\C7N(/C=C(\C53)[C@@H](C[C@@H]41)/C(=C/CO)C2)c1ccccc1[C@@]71CC[N@@+]2(CC=C)C/C(=C\CO)[C@@H]6C[C@@H]12 (stereo not given in full),/,-24,/,-4,/,/
Cc1cccc(NC(=O)c2cccc(NC(=O)c3ccco3)c2)c1C,5,-2,/,-2,24,-2
COc1ccc(-n2c(C)cc(/C=C3\C(=O)NN(c4ccccc4)C3=O)c2C)cc1,7,25,-2,10,30,25
Cc1cc(C)n2cc(CSc3nc4ccccc4[nH]3)nc2n1,-5,99*,-6,-4,-5,2
CCOC(=O)Cc1csc(NC(=O)CSc2nnc(-c3ccc(NS(=O)(=O)CC)cc3)o2)n1,-4,98*,/,3,19,-4
CC(OC(=O)c1ccc(S(=O)(=O)NCc2ccco2)cc1)C(=O)Nc1ccccc1 (stereo not given),/,-10,/,/,/,/
CC(=O)Nc1ccc(C2=NN(Cc3nnc(-c4ccccc4)o3)C(=O)SC2)cc1,41,/,-15,-8,34,88*
CCC(C)NC(=O)C1(C)CCC(=O)N1Cc1ccccc1OC (stereo not given),-74*,-13,2,-5,24,-80
CN(c1ccc(C(=O)Nc2ccc(CC#N)cc2)cc1)S(C)(=O)=O,-1,-9,-14,-3,25,6
COCCn1c(SCC(=O)Nc2cc(C)cc(C)c2)nnc1C(C)C,-4,100*,7,2,11,5
N/C(=N\O)c1cn(Cc2ccccc2Cl)c2ccccc12,3,99*,27,4,-17,8
CCN(CC)c1ccc(C(=O)NNC(=O)c2cccn2C)cc1,18,38,/,6,16,55*
Cc1cc2nc(CS)[nH]c2cc1C,5,99*,-72,-10,13,9
O=S(=O)(c1ccc(NCCc2c[nH]c3ccccc23)nc1)N1CCOCC1,-6,6,-5,-7,9,4
CCOC(=O)C(Cc1ccc(NC(=O)/C(=C/c2ccccc2)NC(=O)c2ccccc2)cc1)N1C(=O)c2ccccc2C1=O (stereo not given),-6,-8,12,58*,4,-8
C=CCSc1nnc(-c2cc(Br)ccc2N)c(=O)[nH]1,-2,6,90*,0,26,6
COc1cccc(N2CCN(C(=O)c3ccc(CS(=O)c4ccccc4C)o3)CC2)c1 (stereo not given),20,91*,26,2,7,38
CCOC(=O)CC(=O)CSc1nc2c(sc(=S)n2-c2ccc(OCC)cc2)c(=O)[nH]1,-9,96*,7,7,39,0
CN(Cc1ccccc1)c1nc(-c2ccc([N+](=O)[O-])cc2)nc2ccccc12,-8,-14,5,3,11,-8
SMILES,HSF1 inh,ALR H2O2 inh,PHOSPHO1 block,core dimer inh,AI-2 QS modul,HSF1 activator
CC(=O)Nc1ccc2c(c1)CCc1ccccc1-2,17,-28,44,-22,18,36
CCc1ccc(NC(=O)c2ccc(NC3=NC4CS(=O)(=O)CC4S3)cc2)cc1 (stereo not given),-4,-5,21,8,-1,2
Cc1cc(Nc2ccccc2)nc2cc(O)ccc12,25,96*,-4,11,12,39
COC(=O)c1ccc(N2CCN(C)CC2)c(NC(=O)c2ccc(Br)o2)c1,1,0,46,-1,8,3
Cc1ccc(OCCCC(=O)NCc2ccco2)c(C)c1,-2,95*,18,-2,16,-5
COc1cc(C(=O)NNC(=S)NC(=O)/C=C/c2ccccc2)cc(OC)c1OC,-1,30,87*,2,62,16
COc1cc(/C(C)=N/NC(=O)CN2CCN(S(=O)(=O)c3ccc(C)cc3)CC2)ccc1O,-5,98*,40,-2,19,-14
COc1ccc(OCCOC(=O)c2ccc(F)c(S(=O)(=O)N3CCOCC3)c2)cc1,/,1,/,/,/,/
CCc1ccc(OCC(=O)NC(=S)Nc2ccc(C)cc2C)c(Br)c1,-19,-3,2,4,31,-14
C=C(C)CNC(=S)Nc1cccc(N)n1,-2,/,-13,/,35,-1
CC(C)n1nc(C(=O)Nc2nnc(SCc3c(Cl)cccc3Cl)s2)c2ccccc2c1=O,-4,-4,19,12,-12,4
COC(=O)CSc1nc2cc(C)ccc2cc1C#N,38,-5,39,3,19,65*
CCCN=C(N)/C(C(=O)OCC)=C(\O)c1ccc(OC)cc1,-6,-7,32,-4,19,3
NC(=O)Nc1ccc(Cl)cc1,6,-4,38,0,10,-3
CCN(CC)S(=O)(=O)c1ccc(N=Nc2c(C)[nH]n(C(N)=S)c2=O)cc1,25,95*,10,-8,-3,?
COCCOc1cc(-n2cccc2)c(Cl)cc1Cl,-7,-4,-31,-14,23,10
O=c1[nH]c2cc3c(cc2cc1C(c1nnnn1CC1CCCO1)N1CCCCCC1)OCCO3 (stereo not given),-7,-31,3,1,25,-24
O=C(CSc1nnc(-c2ccncc2)n1Cc1ccco1)Nc1nccs1,-4,-11,-8,2,16,13
CC(C)[C@H](NC(=O)c1ccco1)C(=O)Nc1ccc(OC(F)F)cc1,5,-11,42,5,1,8
CNC(=O)c1c(NC(=O)c2ccc(N3C(=O)CCC3=O)cc2)sc2c1CCCC2,-3,97*,-24,27,41,-5
COc1cccc(CNC(=O)c2ccc(OCC(=O)N3CCOCC3)c(OC)c2)c1,3,-4,/,-3,-1,3
Cc1ccc(C(=O)OCC(=O)NCCNC(=O)COC(=O)c2ccc(C)s2)s1,-2,-2,/,-2,19,-18
COC(=O)CSC1=C(C#N)C(=O)NC(c2ccccc2)S1 (stereo not given),-8,/,98*,-1,28,-16
Cc1onc(-c2c(Cl)cccc2Cl)c1C(=O)NCCc1ccncc1,-3,-3,26,1,28,-2
COC(=O)C1(Cc2ccc(O)c(CC3OC3(C)C)c2)OC(=O)C(O)=C1c1ccc(O)cc1 (stereo not given),16,98*,-1,0,10,31
O=S(=O)(c1ccc2c(c1)OCCO2)N1CCCN(S(=O)(=O)c2c(F)cccc2F)CC1,/,-1,/,/,/,/
